From ChEMBL document CHEMBL1629450, “Design, synthesis, and evaluation of dibenzo[c,h][1,6]naphthyridines as topoisomerase I inhibitors and potential anticancer agents” (J Med Chem, 2010)
Calls of active or inactive are those of the source. No cut-off for these calls is given here.

Columns and labels:
[1] = biological target: T1, DNA topoisomerase 1 (Homo sapiens) (UniProt P11387); test: Inhibition of human topoisomerase 1 assessed as induction of DNA cleavage at base-pair 97 using 161 base-pair fragment form pBluescript SK(-) phagemid DNA substrate by DNA cleavage assay
T1 sequence (whole entry): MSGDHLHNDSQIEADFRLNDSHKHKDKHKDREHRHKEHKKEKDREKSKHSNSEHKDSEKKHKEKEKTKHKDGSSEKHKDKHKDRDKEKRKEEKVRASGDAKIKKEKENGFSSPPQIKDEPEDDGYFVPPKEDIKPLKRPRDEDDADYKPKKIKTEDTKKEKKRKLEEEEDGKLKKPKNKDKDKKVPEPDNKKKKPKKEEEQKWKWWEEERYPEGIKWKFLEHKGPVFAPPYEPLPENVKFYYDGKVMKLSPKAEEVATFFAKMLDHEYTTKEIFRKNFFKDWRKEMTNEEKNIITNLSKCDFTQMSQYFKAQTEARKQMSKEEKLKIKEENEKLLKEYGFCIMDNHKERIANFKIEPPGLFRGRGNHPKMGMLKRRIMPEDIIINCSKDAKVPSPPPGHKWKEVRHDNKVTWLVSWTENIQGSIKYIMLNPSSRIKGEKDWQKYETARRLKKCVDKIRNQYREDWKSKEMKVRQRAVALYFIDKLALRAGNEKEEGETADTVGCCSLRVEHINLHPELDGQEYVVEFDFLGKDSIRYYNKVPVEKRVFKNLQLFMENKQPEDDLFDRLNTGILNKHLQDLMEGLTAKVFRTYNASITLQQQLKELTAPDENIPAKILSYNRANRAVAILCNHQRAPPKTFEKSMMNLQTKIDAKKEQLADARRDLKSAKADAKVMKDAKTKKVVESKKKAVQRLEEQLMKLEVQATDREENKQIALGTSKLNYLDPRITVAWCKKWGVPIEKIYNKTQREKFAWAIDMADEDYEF
In short: (§1)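 Baculovirus-purified human recombinant Top1 with 161 bp PvuII/HindIII fragment of pBluescript SK(-), 3'-end labeled at HindIII site with [α-32P]-dGTP by Klenow fill-in (~50 000 dpm/reaction). Incubated with drug, four 10-fold dilutions from 100 μM, 30 min at 22 °C. Stopped with 0.5% SDS (final), resolved on denaturing 16% polyacrylamide/7 M urea gels. Cleavage scored semiquantitatively.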

[2] = biological target: T1, DNA topoisomerase 1 (Homo sapiens); test: Inhibition of human topoisomerase 1 assessed as induction of DNA damage using 161 base-pair fragment form pBluescript SK(-) phagemid DNA substrate by DNA cleavage assay; in short: as §1
[3] = Solubility of the compound in dimethyl sulfoxide solvent; format: physicochemical
[4] = Solubility of the compound in methanol solvent; format: physicochemical
[5] = Solubility of the compound in chloroform solvent; format: physicochemical
[6] = biological target: T1, DNA topoisomerase 1 (Homo sapiens); test: Inhibition of human topoisomerase 1 assessed as induction of DNA cleavage at base-pair 119 using 161 base-pair fragment form pBluescript SK(-) phagemid DNA substrate by DNA cleavage assay; in short: as §1
[7] = Antiproliferative activity against human RPMI18226 cells after 48 hrs by SRB assay; format: functional; conditions: RPMI18226, 48 h
K562 = test: Antiproliferative activity against human K562 cells after 48 hrs by SRB assay; format: functional; conditions: K562, 48 h
HOP-62 = test: Antiproliferative activity against human HOP62 cells after 48 hrs by SRB assay; format: functional; conditions: HOP-62, 48 h
HCT-116 = test: Antiproliferative activity against human HCT116 cells after 48 hrs by SRB assay; format: functional; conditions: HCT-116, 48 h
SF-539 = test: Antiproliferative activity against human SF539 cells after 48 hrs by SRB assay; format: functional; conditions: SF-539, 48 h
COLO 205 = test: Antiproliferative activity against human COLO205 cells after 48 hrs by SRB assay; format: functional; conditions: COLO 205, 48 h
UACC-62 = test: Antiproliferative activity against human UACC62 cells after 48 hrs by SRB assay; format: functional; conditions: UACC-62, 48 h
[8] = Antiproliferative activity against human OVACR3 cells after 48 hrs by SRB assay; format: functional; conditions: OVACR3, 48 h
IGROV-1 = test: Antiproliferative activity against human IGROV1 cells after 48 hrs by SRB assay; format: functional; conditions: IGROV-1, 48 h
SN12C = test: Antiproliferative activity against human SN12C cells after 48 hrs by SRB assay; format: functional
UO-31 = test: Antiproliferative activity against human UO31 cells after 48 hrs by SRB assay; format: functional; conditions: UO-31, 48 h
DU-145 = test: Antiproliferative activity against human DU145 cells after 48 hrs by SRB assay; format: functional; conditions: DU-145, 48 h
MCF7 = test: Antiproliferative activity against human MCF7 cells after 48 hrs by SRB assay; format: functional; conditions: MCF7, 48 h

With `COc1cc2c(=O)n(C)c3c4ccccc4nc(Cl)c3c2cc1OC` the inhibition [1] was “Active”, the inhibition [2] was “Active” and the solubility [3] was “soluble”. For the same compound, the solubility [4] was “soluble” and the solubility [5] was “soluble”.
For `COc1cc2c(OC)nc3c4ccccc4nc(OC)c3c2cc1OC`, the inhibition [2] was “inactive”.
With `COc1cc2c(=O)n(CCCO)c3c4ccccc4[nH]c(=O)c3c2cc1OC` the inhibition [2] was “inactive”.
With `COc1cc2c(=O)n(CCCN3CCOCC3)c3c4ccccc4nc(Cl)c3c2cc1OC` the inhibition [1] was “Active”, the inhibition [2] was “Active” and the inhibition [6] was “Active”. For the same compound, the solubility [3] was “soluble”, the solubility [4] was “soluble” and the GI50 [7] was 0.1 µM. The solubility [5] was “soluble”, the GI50 (K562) was 0.2 µM and the GI50 (HOP-62) was 4.7 µM. It also gave a GI50 (HCT-116) of 4.16 µM, a GI50 (SF-539) of 12.3 µM and a GI50 (COLO 205) of 0.33 µM. For the same compound, the GI50 (UACC-62) was 6.8 µM, the GI50 [8] was 6.3 µM and the GI50 (IGROV-1) was 0.03 µM. It also gave a GI50 (SN12C) of 13.2 µM, a GI50 (UO-31) of 0.02 µM and a GI50 (DU-145) of 10.5 µM. It also gave a GI50 (MCF7) of 0.4 µM.
In the case of `COc1cc2c(Cl)nc3c4ccccc4nc(Cl)c3c2cc1OC`, the inhibition [2] is reported as “inactive”.
With `COc1cc2c(=O)n(C)c3c4ccccc4[nH]c(=O)c3c2cc1OC` the inhibition [2] was “inactive”.
In the case of `C=CCn1c(=O)c2cc(OC)c(OC)cc2c2c(=O)[nH]c3ccccc3c21`, the inhibition [2] is reported as “inactive”.
Compound `COc1cc2c3c(n(C)c(=O)c2cc1OC)-c1cc2c(cc1C3=O)OCO2` has a GI50 [7] greater than 100 µM, a GI50 (K562) of 6 µM and a GI50 (HOP-62) of 2.8 µM. For the same compound, the GI50 (HCT-116) was 11.5 µM, the GI50 (SF-539) was 1.7 µM and the GI50 (COLO 205) was greater than 100 µM. The GI50 (UACC-62) was 0.6 µM, the GI50 [8] was 22.4 µM and the GI50 (IGROV-1) was 0.01 µM. The GI50 (SN12C) was 25.7 µM, the GI50 (UO-31) was 1.7 µM and the GI50 (DU-145) was 4.8 µM. It also gave a GI50 (MCF7) of 1.9 µM.
